Out of some 2,500 compounds screened, about 460 (18%) were called active. A selection follows. Unmarked numbers belong to inactive results.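 The calls were made as follows: active = mean activation above a cutoff of low control average plus 3 SD from the earlier screen (cut at about 12% in these data); inactive = the rest.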

The assay is described as follows: compound fluorescence interference without thin filaments, confirmation, artefact control for cardiac RTF calcium sensitizer project, biochemical (AID 504382). The settings on record: IANBD fluorescence interference counterscreen, buffer, EC20 Ca2+; at 7.2 µM; active compounds read high; scaled: EC20 calcium 0, EC100 calcium 100. The gist of the method:
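Medium: MOPS buffer, 190 mM, with KCl, MgCl2, EGTA, NTA, DTT, pH 7.20; Dosing: one dose of 7.2 µM, 0.7% DMSO; Probe or stimulus: calcium at EC20 level, 0.472 mM final; Incubation: 15 min, 25 °C; Evaluation: compound fluorescence interference relative to control well signal range; Signal: fluorescence, 480/540 nm.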
With `N=C1/C(=C\c2coc3ccccc3c2=O)C(=O)N=C2SC=CN12`, the fluorescence artifact activation is -0.01%.
As to `CSc1c(CC(=O)NCCO)n(C)c2ccccc12`, the fluorescence artifact activation is 4.19%.
Consider `Cc1nnc(N/N=C/c2ccc(O)c([N+](=O)[O-])c2)[nH]c1=O`, for which the fluorescence artifact activation is 8.03%.
For `O=C(NC1CCCCC1)c1cccc2c1C(=O)c1ccc(N3CCC(Cc4ccccc4)CC3)cc1S2(=O)=O` the value was 0.54%; for `CCc1nc(Nc2ccc(O)cc2)c2oc3ccccc3c2n1`, 20.3% (active).
As to `CC(C)(C)OC(=O)N1CCC(Cc2cc(-c3cccnc3)no2)(C(=O)O)CC1`, the fluorescence artifact activation was 3.74%.
In the case of `Cc1ccccc1NC(=O)c1nnn(-c2ccc3c(c2)OCCO3)c1N` it was 0.09%.
In the case of `CCN1C(=O)[C@@H]2[C@@H](c3ccc(-c4cccc(Cl)c4)cc3)N3CCC[C@@]3(C(=O)OC)[C@@H]2C1=O`, the fluorescence artifact activation was 0.02%.
For `O=C(/C=C/c1cn(CC(O)CN2CCCCCC2)c2ccccc12)c1cccs1` (stereo not drawn) the value was 5.69%; for `CC1(c2cccc(Br)c2)NC(=O)NC1=O` (stereo not drawn), 16.7% (active); for `Cc1ccc2c(c1)[C@H]1[C@H](CO2)[C@H](c2ccccc2)[C@]2(C)C(=O)N(Cc3ccc(F)cc3)CC(=O)N12`, 0.19%.
Take `Cc1ccc(C(=O)N/C(=C/c2ccc(-c3ccc([N+](=O)[O-])cc3)o2)C(=O)NCCCN(C)C)cc1`: the fluorescence artifact activation was 0.29%.
On to `CC1(C)CC(=O)C2=C(C1)OC(N)=C(C#N)[C@@H]2c1ccccc1[N+](=O)[O-]`, for which the fluorescence artifact activation was 7.58%.
Turning to `CCN(CC)c1ccc2cc(S(=O)(=O)c3ccc(C)cc3)c(=O)oc2c1`, the fluorescence artifact activation is 9.02%.
In the case of `CC1CCN(c2ccc3c(c2)S(=O)(=O)c2cccc(C(=O)NCc4cccc(F)c4)c2C3=O)CC1` it was 0.09%; in that of `CC(C)c1nnc(N2C(=O)C(O)=C(C(=O)c3cccs3)C2c2ccccc2)s1` (stereo not drawn), 0.07%.
For the compound `COC(=O)c1cc(NC(=O)c2ccccc2)c(=O)oc1C/C=N\OCc1ccc(Cl)cc1Cl`, the fluorescence artifact activation is 0.01%.
For `Cc1nnc(NC(=O)CS(=O)(=O)Cc2ccccc2)s1` the value was -0.07%; for `Cn1nccc1NC(=O)Nc1cccc(Cl)c1Cl`, 13.5% (active); for `O=C1/C(=C/c2cccs2)N=C(c2cccs2)N1Nc1ccccc1`, 4.3%.
For `O=C(NCc1ccccc1)c1ccc(N2CCC3(CC2)CC(c2ccccc2)=NO3)c([N+](=O)[O-])c1` the value was -0.07%.
Take `Cc1nc(NC(=O)C(Cl)Cl)sc1C(=O)N(C)C`: the fluorescence artifact activation is 0.56%.
For `CC(C)(C)c1cc(NCc2ccccn2)n2ncc(-c3ccc(Cl)cc3)c2n1` the value was 0.93%; for `O=C(N/N=C/c1cc(Cl)cc(Cl)c1O)c1ccncc1`, 2.37%; for `Cc1n[nH]c(C)c1N1C(=O)c2cccc3c(N4CCCCCC4)ccc(c23)C1=O`, 0.08%.
In the case of `CNC(=O)N(O)C1N(C)C(=O)N(CC(=O)OC)C1(C)C` (stereo not drawn) it was 12.4% (active).
Turning to `Cc1cc(=O)c2c([nH]1)c(C)cc1[nH]c(C)c(C)c12`, the fluorescence artifact activation is 0.09%.
In the case of `COc1ccc(/C=C/C=C2\N=C(SC)SC2=O)cc1` it was -0.02%; in that of `CCN1C(=S)N[C@@H](CCc2ccccc2)[C@H](C(=O)OC)[C@H]1C`, 20.1% (active).
In the case of `Nc1ccc2nc3c(=O)n(C4CCCCC4)c(=O)[nH]c3nc2c1` it was 1.78%; in that of `C=CCOc1ccc(C2OC34CCCCC3C(C#N)(C#N)C2(C#N)C(=N)O4)cc1` (stereo not drawn), 0.84%; in that of `O=C1c2ccccc2C(=O)N1CC1=NCCc2ccccc21`, 0.03%.
On to `CC(=O)Nc1ccc(N2C(=O)c3cccc4c(O)ccc(c34)C2=O)cc1`, for which the fluorescence artifact activation was 0.2%.
For the compound `O=C(Cc1c(F)cccc1Cl)Nc1nccs1`, the fluorescence artifact activation was 0.01%.
For `O=C1CCC(=O)N1CC(O)COc1ccccc1` (stereo not drawn) the value was 61.5% (active); for `CC(=O)Nc1ccc2nc3c(=O)n(C)c(=O)n(C)c3nc2c1`, 1.77%; for `CCN(CC)c1ccc2c(Cl)c(Br)c(=O)oc2c1`, 0.1%.
In the case of `COc1ccc2[nH]c3c(c2c1)CCN1C(=O)C(CC(=O)NCCCn2ccnc2)C[C@H](C(=O)N2CCCCC2)[C@@]31C` (stereo partly drawn) it was -0.02%.
For the compound `CC1=NN(c2ccc(C)c(C)c2)C(=O)/C1=C/c1ccc2c(c1)n(C)c(=O)n2C`, the fluorescence artifact activation is 16.1% (active).
`CC(=O)Nc1ccc(S(=O)(=O)N2CCN3CCCC3C2)cc1` (stereo not drawn): the fluorescence artifact activation is -0.04%.
In the case of `COc1ccc(N=Nc2nc3ccc(Br)cc3n2C)cc1` it was 0.16%.
Take `COc1ccccc1-c1nnc(SCC(=O)Nc2ccc3[nH]c(=O)[nH]c3c2)n1N`: the fluorescence artifact activation was -0.06%.
In the case of `Nc1cccc(N2C(=O)c3cccc4c(N)ccc(c34)C2=O)c1` it was 0.16%.
In the case of `O=C(O)c1ccccc1-c1ccc(/C=C2\SC(=O)N(c3ccccc3)C2=O)o1` it was 0.06%.
Regarding `COC(=O)[C@@]1(Cc2ccc(OC)cc2)[C@@H]2C(=CC(=O)[C@H]2CC(=O)C(=O)N2CCCC2)CN1C(=O)c1ccccc1`, the fluorescence artifact activation was 15% (active).
Regarding `COC(=O)CCc1c(C)c(C(=O)c2cc(F)c(F)c(F)c2F)c2ccccn12`, the fluorescence artifact activation was -0.04%.
In the case of `Cc1cc(NC(=O)CCC(=O)N(CCC(C)C)C(C(=O)NC2CCCC2)c2cccnc2)no1` (stereo not drawn) it was 0%; in that of `CC(C)CC[C@@H](O)[C@](C)(O)C1CC[C@@]2(O)C3=CC(=O)[C@@H]4C[C@@H](O)[C@@H](O)C[C@]4(C)C3CC[C@]12C` (stereo partly drawn), 79.3% (active).
In the case of `O=C1CCC(=O)N(O)CCCCCNC(=O)CCC(=O)N(O)CCCCNC(=O)CCC(=O)N(O)CCCCCN1` it was -0.06%.
In the case of `CCN1CCN(C2=CC3=CC(=C(C#N)C#N)CCC3CC2)CC1` (stereo not drawn) it was 0.47%.
Regarding `CCN(CC)CCN1C(=O)c2cccc3cc(N)cc(c23)C1=O`, the fluorescence artifact activation was 24.6% (active).
For `C=CCn1c(C)c(/C=C/c2cc[n+](C)cc2)c2ccccc21` the value was 8.02%.
For `COC(=O)C1=C(CSc2nc3c(cc2C#N)CN(C)CC3)OC(N)=C(C#N)C1c1ccc(F)cc1` (stereo not drawn) the value was -0.02%.
For the compound `Cc1cccc2cc3c(N)c(C(=O)N4CCc5ccccc54)sc3nc12`, the fluorescence artifact activation is -0.06%.
In the case of `CCOC(=O)c1ccc(-c2c(-c3ccc4c(c3)OCO4)noc2C)cc1F` it was 0.96%.
For `CC1=C(C#N)C(=O)OC(C)(C)C1` the value was 0.01%; for `O=C(N/N=C/c1sc2ccccc2c1O)c1ccccc1`, 9.97%; for `COc1ccc(N=Cc2c(O)c3ccccc3n2C(C)=O)cc1`, 1.91%.
Consider `COc1ccc(O)c(/C=C2/SC(=S)N(Cc3ccccc3)C2=O)c1`, for which the fluorescence artifact activation was 0.17%.
For `Brc1ccc(-c2cnnc(N3CCCC3)n2)cc1` the value was 66.5% (active); for `Cc1cc2nc3c(=O)[nH]c(=S)[nH]c3nc2cc1NC(=O)C(F)(F)F`, 5.96%.
For `C=C1CCN(C(CC(C)C)C(=O)OC)S(=O)(=O)c2ccccc21` (stereo not drawn) the value was 0.08%; for `Cc1ccccc1-n1c(O)c(/C=C/C=Nc2ccccc2)c(=O)[nH]c1=O`, 2.27%; for `Cc1cc(N/C=C\c2nnnn2-c2ccc(F)cc2)no1`, 233% (active).
With `CCCOc1ccc(C2C(C(=O)c3ccc(C)o3)=C(O)C(=O)N2CCCn2ccnc2)cc1` (stereo not drawn), the fluorescence artifact activation is 20.7% (active).
With `COc1ccc(C(=O)Cn2cnc3ccccc3c2=O)cc1OC`, the fluorescence artifact activation is 0.22%.
In the case of `CN1CCN(CCNC(=O)Nc2ccc(Cl)cc2)CC1` it was 3.25%; in that of `COc1ncnc2c1NC1=C(S2)C(=NCCC(=O)O)CC(C)(C)C1`, 19.4% (active).
As to `CN1CCN(c2nc3c(c(=O)n(C)c(=O)n3C)n2Cc2ccccc2F)CC1`, the fluorescence artifact activation is 0.14%.
For `CCN(CC)c1ccc(/C=C(/C#N)C(=O)NCc2ccccc2)o1` the value was 0.1%; for `CCOc1ccc(NC(=O)c2cccc(OC(=S)N3CCOCC3)c2)cc1`, 0%.
In the case of `CC(C)CCNC(=O)c1ccc2c(SCC(=O)O)c3c(nc2c1)CCC3` it was 12.9% (active); in that of `CC(=O)C1=C(O)CCCC1=NCc1nc2ccccc2[nH]1`, 0.23%; in that of `CC[C@@]1(O)C(=O)OCc2c1cc1n(c2=O)Cc2cc3c(CN(C)C)c(O)ccc3nc2-1`, 6.14%.
Regarding `O=C(Nc1cc2c3c(c1)CC(=O)N3CCC2)C1CC1`, the fluorescence artifact activation was 0.03%.
In the case of `Fc1ccc(-c2[nH]ncc2CN(CC2CCC2)CC2CCCO2)c(F)c1` (stereo not drawn) it was 8.43%; in that of `Cc1ccnc(N2C(=O)c3cccc4c([N+](=O)[O-])ccc(c34)C2=O)c1`, 3.75%.
For `Cc1ccc(-n2c(C)cc(C(=O)COC(=O)c3ccc[nH]c3=O)c2C)cc1` the value was -0.02%; for `OCCNCc1cccc(OCc2ccc(Cl)cc2)c1`, 61% (active); for `CCCCc1ccc(NC(=O)c2cnccn2)cc1`, 9.08%.
In the case of `Cc1ccc(CNC(=O)c2cc(-c3ccccc3)nn2Cc2cc(C)no2)cc1` it was 0.08%.
Regarding `CS(=O)(=O)Nc1ccc(C2=NN(C(=O)CCCC(=O)O)C(c3cccs3)C2)cc1` (stereo not drawn), the fluorescence artifact activation is 16.5% (active).
For `COc1cccc(/C(O)=C/c2nc3ccc(C(=O)NCCc4ccc(Cl)cc4)cc3[nH]c2=O)c1`, the fluorescence artifact activation was 0.43%.
As to `Cc1ccccc1Nc1nnc(SCC(=O)c2cc3ccccc3o2)s1`, the fluorescence artifact activation was -0.07%.
Take `CCOc1cc2c(cc1/C=C/c1noc(C)c1[N+](=O)[O-])OC(C)C2` (stereo not drawn): the fluorescence artifact activation is 145% (active).
For `COc1ccc(NC(=O)CSc2nncc3ccccc23)cc1`, the fluorescence artifact activation was 0.15%.
In the case of `NC(=O)c1c(NC(=O)C2COc3ccccc3O2)sc2c1CCN(Cc1ccccc1)C2` (stereo not drawn) it was 0.08%; in that of `CN(Cc1ccccc1)C(=O)c1cccc(N2C(=O)NC3CC2(C)Oc2ccccc23)c1` (stereo not drawn), 14.2% (active).
On to `Cn1c(CCNC(=O)c2ccco2)nc2ccccc21`, for which the fluorescence artifact activation was 350% (active).
For `Cc1cccc(NC(=S)Nc2ccc(N3CCOCC3)cc2)c1C` the value was 0.78%; for `CCCCC1OC23CCCCC2C(C#N)(C#N)C1(C#N)C(=N)O3` (stereo not drawn), 3.08%.
Regarding `O=C(OCCN1C(=O)c2cccc3c(N4CCOCC4)ccc(c23)C1=O)c1ccc(Cl)cc1Cl`, the fluorescence artifact activation is 8.85%.
In the case of `CCc1ccc(C(=O)NNc2cc(Cl)ccc2Cl)cc1` it was 0.03%.

The record behind these values is PubChem BioAssay AID504382 (The Scripps Research Institute Molecular Screening Center, 2011).
